In ChEMBL document CHEMBL4316657, “Sesquiterpenes from an Endophytic Aspergillus flavus” (J Nat Prod, 2019):

Tests used:
HepG2 [1] = test: Hepatoprotective activity against APAP-induced toxicity in human HepG2 cells assessed as cell survival rate at 10 uM after 48 hrs by MTT assay relative to control; assay type: functional; settings: HepG2, 48 h, read-out: Survival
Method in brief: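 HepG2 cells were co-treated with compound (10 μM final) and acetaminophen (10 mM final per methods; results text cites 8 mM) for 48 h. Bicyclol served as positive control and DMSO as negative control. MTT (0.5 mg/mL) was added for 4 h at 37 °C, formazan dissolved in DMSO, and A570 read. Survival = mean OD treated / mean OD solvent control.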

A549 = test: Cytotoxicity against human A549 cells measured after 72 hrs by MTT assay; settings: A549, 72 h
HCT-116 = test: Cytotoxicity against human HCT116 cells measured after 72 hrs by MTT assay; settings: HCT-116, 72 h
MCF7 = test: Cytotoxicity against human MCF7 cells measured after 72 hrs by MTT assay; settings: MCF7, 72 h
HepG2 [2] = test: Cytotoxicity against human HepG2 cells measured after 72 hrs by MTT assay; settings: HepG2, 72 h
BGC-823 = test: Cytotoxicity against human BGC823 cells measured after 72 hrs by MTT assay; settings: BGC-823, 72 h

With CC(C)[C@H]1CC[C@@H](CO)c2c(O)cc(C(=O)O)cc21 the viability at 10 µM (HepG2 [1]) was 33.2 to 41.6%.
Work on CC(C)[C@H]1CC[C@H](CO)c2c(O)cc(C(=O)O)cc21 yielded a viability at 10 µM (HepG2 [1]) of 33.2 to 41.6%.
C=C(CC[C@@H](C)[C@H]1CC[C@H]2C3=CC(=O)[C@H]4[C@H](O)[C@@H](O)CC[C@]4(C)[C@H]3CC[C@]12C)C(C)COC (stereo partly drawn) gave an IC50 (A549) of over 10000 nM, an IC50 (HCT-116) of over 10000 nM and an IC50 (MCF7) of 2600 nM. It also gave an IC50 (HepG2 [2]) of over 10000 nM, a viability at 10 µM (HepG2 [1]) of 33.2 to 41.6% and an IC50 (BGC-823) of over 10000 nM.
CC(=O)OC/C(=C\[C@@H]1[C@@H](C(C)C)CC[C@@]2(O)COC(=O)[C@@H]12)C(=O)O showed a viability at 10 µM (HepG2 [1]) of 33.2 to 41.6%.
CC(C)[C@H]1CC[C@H](C(=O)O)[C@H]2CCC(C(=O)O)=C[C@@H]21 showed a viability at 10 µM (HepG2 [1]) of 33.2 to 41.6%.
C=C1CC[C@H](C(C)C)[C@@H](/C=C(\CC(=O)O)C(=O)O)[C@@H]1O was tested, and the viability at 10 µM (HepG2 [1]) was 33.2 to 41.6%.
For C=C(C)[C@@]12O[C@@H]1[C@@]1(C)C(=CC2=O)CC[C@@H](O)[C@@H]1C, the viability at 10 µM (HepG2 [1]) was 33.2 to 41.6%.
COC(=O)c1cc(OC)c2c(c1-c1c(CO)cc(OC)c3c1OCO3)OCO2 [BICYCLOL] was tested, and the viability at 10 µM (HepG2 [1]) was 31.9%.
Work on CC(=O)O[C@H]1C(=O)[C@@]2(C)[C@H]([C@H](OC(=O)c3ccccc3)[C@]3(O)C[C@H](OC(=O)[C@H](O)[C@@H](NC(=O)c4ccccc4)c4ccccc4)C(C)=C1C3(C)C)[C@]1(OC(C)=O)CO[C@@H]1C[C@@H]2O [PACLITAXEL] yielded an IC50 (A549) of 13.7 nM, an IC50 (HCT-116) of 1.8 nM and an IC50 (MCF7) of 0.2 nM. For the same molecule, the IC50 (HepG2 [2]) was 1.9 nM and the IC50 (BGC-823) was 0.4 nM.
